Assay results as given in ChEMBL document CHEMBL1124220 (J Med Chem, 1988).
Starred links: 1 amine or outer side, 2 acyl side, 3 side chain; linkers in the order of their positions; H or OH if unused. Non-standard residues stand in square brackets, D forms with d. Residues, ends and D or L forms follow the SMILES beside them. Ala(imidazol-2-yl) = N[C@@H](Cc1ncc[nH]1)C(=O)O; X2 = O=C([C@H](CCc1ncc[nH]1)N[*:1])[*:2]; Phe(4-NH2) = Nc1ccc(C[C@H](N)C(=O)O)cc1; 3Thi = N[C@@H](Cc1ccsc1)C(=O)O; Aib = CC(C)(N)C(=O)O; Sar = CNCC(=O)O

Legend:
Assay type in all cases: functional
Oryctolagus cuniculus = species on record: Oryctolagus cuniculus; test: In vitro agonist angiotensin II like activity was measured in the rabbit aorta strip assay
Summary of the method: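 Isolated rabbit aortic strips in vitro. Agonist (AII-like) activity expressed as percent of the activity of AII.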

Rattus norvegicus [1] = test: In vivo agonist angiotensin II like activity was measured in rat blood pressure assay; parameters: concentration or dose not given beside the values
Summary of the method: (§1)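 Rat blood pressure in vivo. Residual AII-like activity read as the pressor rise (mmHg) after a 1-μg intravenous bolus of compound. Mean of at least five tests with standard error.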

Rattus norvegicus [2] = test: Antagonist activity ID50 was measured in vivo in the rat blood pressure assay
Summary of the method: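 Rat blood pressure in vivo, 250-g rats, compound given by infusion. AII dose-response curves measured before and during the infusion. ID50 expressed as ng/rat per min. Mean of at least five tests with standard error.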

Rattus norvegicus [3] = test: In vivo agonist angiotensin II like activity was measured in rat blood pressure increase by a 1 ug iv injection; summary of the method: as §1

Structure (SMILES)	Activity (Oryctolagus cuniculus)	Activity (Rattus norvegicus [1])	also measured
CC[C@H](C)[C@H](NC(=O)[C@@H]1CCCN1C(=O)[C@@H](Cc1c[nH]cn1)NC(=O)[C@@H](NC(=O)[C@H](Cc1ccc(O)cc1)NC(=O)[C@@H](NC(=O)[C@H](CCCN=C(N)N)NC(=O)CNC)C(C)C)[C@@H](C)CC)C(=O)O	0%	–	–
CC[C@H](C)[C@H](NC(=O)[C@H](Cc1ccc(O)cc1)NC(=O)[C@@H](NC(=O)[C@H](N)CCCCN)C(C)C)C(=O)N[C@@H](Cc1c[nH]cn1)C(=O)N1CCC[C@H]1C(=O)N[C@@H](Cc1ccccc1)C(=O)O	–	23%	–
CC[C@H](C)[C@H](NC(=O)[C@H](Cc1ccc(O)cc1)NC(=O)[C@@H](NC(=O)[C@@H](N)CCCN)C(C)C)C(=O)N[C@@H](Cc1c[nH]cn1)C(=O)N1CCC[C@H]1C(=O)N[C@@H](Cc1ccccc1)C(=O)O	–	3%	–
CC[C@H](C)[C@H](NC(=O)[C@H](Cc1ccc(O)cc1)NC(=O)[C@@H](NC(=O)[C@H](N)CCCN)C(C)C)C(=O)N[C@@H](Cc1c[nH]cn1)C(=O)N1CCC[C@H]1C(=O)N[C@@H](Cc1ccccc1)C(=O)O	–	23%	–
CC[C@H](C)[C@H](NC(=O)[C@@H]1CCCN1C(=O)[C@H](Cc1c[nH]cn1)NC(=O)[C@@H](NC(=O)[C@H](Cc1ccc(O)cc1)NC(=O)[C@@H](NC(=O)[C@H](CCCCN=C(N)N)NC(=O)CNC)C(C)C)[C@@H](C)CC)C(=O)O	0%	–	ID50 (Rattus norvegicus [2]): 50 ng min-1 rat-1; BP increase (Rattus norvegicus [3]): 7.5 mmHg
CC[C@H](C)[C@H](NC(=O)[C@H](Cc1ccc(O)cc1)NC(=O)[C@@H](NC(=O)[C@H](CCCN=C(N)N)NC(=O)[C@@H](N)CC(=O)O)C(C)C)C(=O)N[C@@H](Cc1cncn1C)C(=O)N1CCC[C@H]1C(=O)N[C@@H](Cc1ccccc1)C(=O)O	–	0.05%	–
CC[C@H](C)[C@H](NC(=O)[C@@H]1CCCN1C(=O)[C@H](Cc1cncn1C)NC(=O)[C@@H](NC(=O)[C@H](Cc1ccc(O)cc1)NC(=O)[C@@H](NC(=O)[C@H](CCCN=C(N)N)NC(=O)CNC)C(C)C)[C@@H](C)CC)C(=O)O	0%	–	ID50 (Rattus norvegicus [2]): 100 ng min-1 rat-1; BP increase (Rattus norvegicus [3]): 2.5 mmHg
CC[C@H](C)[C@H](NC(=O)[C@@H]1CCCN1C(=O)[C@H](Cc1c[nH]cn1)NC(=O)[C@@H](NC(=O)[C@H](Cc1ccc(O)cc1)NC(=O)[C@@H](NC(=O)[C@H](CCCNC(N)=O)NC(=O)CNC)C(C)C)[C@@H](C)CC)C(=O)O	0%	–	BP increase (Rattus norvegicus [3]): 25 mmHg
CC[C@H](N)C(=O)N[C@H](C(=O)N[C@@H](Cc1ccc(O)cc1)C(=O)N[C@H](C(=O)N[C@@H](Cc1c[nH]cn1)C(=O)N1CCC[C@H]1C(=O)N[C@@H](Cc1ccccc1)C(=O)O)[C@@H](C)CC)C(C)C	–	0.92%	–
CC[C@H](C)[C@H](NC(=O)[C@H](Cc1ccc(O)cc1)NC(=O)[C@@H](NC(=O)[C@@H](N)CCCCN)C(C)C)C(=O)N[C@@H](Cc1c[nH]cn1)C(=O)N1CCC[C@H]1C(=O)N[C@@H](Cc1ccccc1)C(=O)O	–	3%	–
CC[C@H](C)[C@H](NC(=O)[C@@H]1CCCN1C(=O)[C@H](Cc1c[nH]cn1)NC(=O)[C@@H](NC(=O)[C@H](Cc1ccc(O)cc1)NC(=O)[C@@H](NC(=O)[C@@H](N)CCCN=C(N)N)C(C)C)[C@@H](C)CC)C(=O)O	0%	–	ID50 (Rattus norvegicus [2]): 200 ng min-1 rat-1; BP increase (Rattus norvegicus [3]): 5 mmHg
CC[C@H](C)[C@H](NC(=O)[C@H](Cc1ccc(O)cc1)NC(=O)[C@@H](NC(=O)[C@@H](C)N)C(C)C)C(=O)N[C@@H](Cc1c[nH]cn1)C(=O)N1CCC[C@H]1C(=O)N[C@@H](Cc1ccccc1)C(=O)O	–	48%	–
CC[C@H](C)[C@H](NC(=O)[C@H](Cc1ccc(O)cc1)NC(=O)[C@@H](NC(=O)[C@H](C)N)C(C)C)C(=O)N[C@@H](Cc1c[nH]cn1)C(=O)N1CCC[C@H]1C(=O)N[C@@H](Cc1ccccc1)C(=O)O	–	3%	–
CC[C@H](C)[C@H](NC(=O)[C@H](Cc1ccc(O)cc1)NC(=O)[C@@H](NC(=O)[C@H](N)CCCCN=C(N)N)C(C)C)C(=O)N[C@@H](Cc1c[nH]cn1)C(=O)N1CCC[C@H]1C(=O)N[C@@H](Cc1ccccc1)C(=O)O	–	11%	–
CC[C@H](C)[C@H](NC(=O)[C@@H]1CCCN1C(=O)[C@H](Cc1c[nH]cn1)NC(=O)[C@@H](NC(=O)[C@H](Cc1ccc(O)cc1)NC(=O)[C@@H](NC(=O)[C@H](C)N)C(C)C)[C@@H](C)CC)C(=O)O	0%	–	–
CC[C@H](C)[C@H](NC(=O)[C@H](Cc1ccc(O)cc1)NC(=O)[C@@H](NC(=O)[C@@H](C)NC)C(C)C)C(=O)N[C@@H](Cc1c[nH]cn1)C(=O)N1CCC[C@H]1C(=O)N[C@@H](Cc1ccccc1)C(=O)O	1.4%	–	BP increase (Rattus norvegicus [3]): 85 mmHg
CC[C@H](C)[C@H](NC(=O)[C@H](Cc1ccc(O)cc1)NC(=O)[C@@H](NC(=O)[C@H](CCCN=C(N)N)NC(=O)[C@@H](N)CC(=O)O)C(C)C)C(=O)N[C@@H](Cc1cn(C)cn1)C(=O)N1CCC[C@H]1C(=O)N[C@@H](Cc1ccccc1)C(=O)O	–	5%	–

Structure (SMILES)	Activity (Oryctolagus cuniculus)	Activity (Rattus norvegicus [1])	also measured
CC[C@H](C)[C@H](NC(=O)[C@H](Cc1ccc(O)cc1)NC(=O)[C@@H](NC(=O)[C@H](CCCN=C(N)N)NC(=O)[C@@H](N)CC(=O)O)C(C)C)C(=O)N[C@@H](C)C(=O)N1CCC[C@H]1C(=O)N[C@@H](Cc1ccccc1)C(=O)O (H-DRVYIAPF-OH)	–	0.8%	–
CC[C@H](C)[C@H](NC(=O)[C@H](Cc1ccc(O)cc1)NC(=O)[C@@H](NC(=O)[C@H](CCCN=C(N)N)NC(=O)[C@@H](N)CC(=O)O)C(C)C)C(=O)N[C@@H](Cc1ccccc1)C(=O)N1CCC[C@H]1C(=O)N[C@@H](Cc1ccccc1)C(=O)O (H-DRVYIFPF-OH)	–	5.1%	–
CC[C@H](C)[C@H](NC(=O)[C@H](Cc1ccc(O)cc1)NC(=O)[C@@H](NC(=O)[C@H](CCCN=C(N)N)NC(=O)[C@@H](N)CC(=O)O)C(C)C)C(=O)N[C@@H](CCCCN)C(=O)N1CCC[C@H]1C(=O)N[C@@H](Cc1ccccc1)C(=O)O (H-DRVYIKPF-OH)	–	–	Activity (Rattus norvegicus [3]): 0.1%
CC[C@H](C)[C@H](NC(=O)[C@H](Cc1ccc(O)cc1)NC(=O)[C@@H](NC(=O)[C@H](CCCN=C(N)N)NC(=O)[C@@H](N)CC(=O)O)C(C)C)C(=O)N[C@@H](Cc1ccsc1)C(=O)N1CCC[C@H]1C(=O)N[C@@H](Cc1ccccc1)C(=O)O (H-DRVYI[3Thi]PF-OH)	–	19.3%	–
CC[C@H](C)[C@H](NC(=O)[C@H](Cc1ccc(O)cc1)NC(=O)[C@@H](NC(=O)[C@H](CCCN=C(N)N)NC(=O)[C@@H](N)CC(=O)O)C(C)C)C(=O)N[C@@H](Cc1ncc[nH]1)C(=O)N1CCC[C@H]1C(=O)N[C@@H](Cc1ccccc1)C(=O)O (H-DRVYI[Ala(imidazol-2-yl)]PF-OH)	–	0.4%	–
CC[C@H](C)[C@H](NC(=O)[C@H](Cc1ccc(O)cc1)NC(=O)[C@@H](NC(=O)[C@H](CCCN=C(N)N)NC(=O)[C@@H](N)CC(=O)O)C(C)C)C(=O)N[C@@H](Cc1ccc(N)cc1)C(=O)N1CCC[C@H]1C(=O)N[C@@H](Cc1ccccc1)C(=O)O (H-DRVYI[Phe(4-NH2)]PF-OH)	–	0.05%	–
CC[C@H](C)[C@H](NC(=O)[C@H](Cc1ccc(O)cc1)NC(=O)[C@@H](NC(=O)[C@H](CCCN=C(N)N)NC(=O)[C@@H](N)CC(=O)O)C(C)C)C(=O)N[C@@H](CCc1ncc[nH]1)C(=O)N1CCC[C@H]1C(=O)N[C@@H](Cc1ccccc1)C(=O)O (H-DRVYI[X2]PF-OH)	–	0.05%	–
CC[C@H](C)[C@H](NC(=O)[C@H](Cc1ccc(O)cc1)NC(=O)[C@@H](NC(=O)[C@H](CCCN=C(N)N)NC(=O)[C@@H](N)CC(N)=O)C(C)C)C(=O)N[C@@H](Cc1c[nH]cn1)C(=O)N1CCC[C@H]1C(=O)N[C@@H](Cc1ccccc1)C(=O)O (H-NRVYIHPF-OH)	–	4%	–
CC[C@H](C)[C@H](NC(=O)[C@H](Cc1ccc(O)cc1)NC(=O)[C@@H](NC(=O)C(C)(C)N)C(C)C)C(=O)N[C@@H](Cc1c[nH]cn1)C(=O)N1CCC[C@H]1C(=O)N[C@@H](Cc1ccccc1)C(=O)O (H-[Aib]VYIHPF-OH)	0%	–	BP increase (Rattus norvegicus [3]): 60 mmHg
CC[C@H](C)[C@H](NC(=O)[C@@H]1CCCN1C(=O)[C@H](Cc1c[nH]cn1)NC(=O)[C@@H](NC(=O)[C@H](Cc1ccc(O)cc1)NC(=O)[C@@H](NC(=O)C(C)(C)N)C(C)C)[C@@H](C)CC)C(=O)O (H-[Aib]VYIHPI-OH)	0%	–	–
CC[C@H](C)[C@H](NC(=O)[C@H](Cc1ccc(O)cc1)NC(=O)[C@@H](NC(=O)[C@H](CCCN=C(N)N)NC(=O)CNC)C(C)C)C(=O)N[C@@H](CC(=O)O)C(=O)N1CCC[C@H]1C(=O)N[C@H](C(=O)O)[C@@H](C)O (H-[Sar]RVYIDPT-OH)	0%	–	–
CC[C@H](C)[C@H](NC(=O)[C@H](Cc1ccc(O)cc1)NC(=O)[C@@H](NC(=O)[C@H](CCCN=C(N)N)NC(=O)CNC)C(C)C)C(=O)N[C@@H](Cc1c[nH]cn1)C(=O)N1CCC[C@H]1C(=O)N[C@H](C(=O)O)[C@@H](C)O (H-[Sar]RVYIHPT-OH)	0.6%	–	–
CC[C@H](C)[C@H](NC(=O)[C@@H]1CCCN1C(=O)[C@H](CCCCN)NC(=O)[C@@H](NC(=O)[C@H](Cc1ccc(O)cc1)NC(=O)[C@@H](NC(=O)[C@H](CCCN=C(N)N)NC(=O)CNC)C(C)C)[C@@H](C)CC)C(=O)O (H-[Sar]RVYIKPI-OH)	0%	–	–
CC[C@H](C)[C@H](NC(=O)[C@H](Cc1ccc(O)cc1)NC(=O)[C@@H](NC(=O)CN(C)C(=O)CNC)C(C)C)C(=O)N[C@@H](Cc1c[nH]cn1)C(=O)N1CCC[C@H]1C(=O)N[C@H](C(=O)O)[C@@H](C)O (H-[Sar][Sar]VYIHPT-OH)	0%	–	–
CC[C@H](C)[C@H](NC(=O)[C@H](Cc1ccc(O)cc1)NC(=O)[C@@H](NC(=O)[C@@H](N)CCCN=C(N)N)C(C)C)C(=O)N[C@@H](Cc1c[nH]cn1)C(=O)N1CCC[C@H]1C(=O)N[C@@H](Cc1ccccc1)C(=O)O (stereo in doubt; 5)	47.4%	15%	–
CC[C@H](C)[C@H](NC(=O)[C@H](Cc1ccc(O)cc1)NC(=O)[C@@H](NC(=O)[C@@H](N)CCCN=C(N)N)C(C)C)C(=O)N[C@@H](Cc1c[nH]cn1)C(=O)N1CCC[C@H]1C(=O)N[C@@H](Cc1ccccc1)C(=O)O (stereo in doubt; 6)	43.3%	33.3%	–
